Assay results collected from several papers.
Protocols differ between the studies behind these lines.
Sample: plasma

With `OC[C@H]1O[C@@H](c2cc(Cc3ccc(C4CC4)cc3)c(Cl)c3c2CCO3)[C@H](O)[C@@H](O)[C@@H]1O` the Cmax was 4.5 ng/mL (human; oral; 0.3 mg; single dose, fasted).
`COc1ccc2c(c1)CN(C(=O)CCN1CCC(Cc3ccccc3)CC1)CC[S@@+]2[O-]` gave a Cmax of 1310 ng/mL (male human; intravenous; 0.6 mg/kg; healthy volunteers).
`CC(=O)N(C)[C@H]1CCN(C(=O)c2cnc3c(c2)C[C@](C)(c2ccc(F)cc2)N3)C1` has a Cmax of 797 nM (male human; oral; 30 mg; multiple doses, once daily, steady state).
`CC(C)n1c(C2CCNCC2)nc2c([N+](=O)[O-])c(Br)c(Br)cc21` gave a Cmax of 8.77 ng/mL (human; oral; 25 mg; patients).
For `O=C(COc1ccc(Cl)cc1)NC12CC(c3nnc([C@H]4C[C@@H](OC(F)(F)F)C4)o3)(C1)C2`, the Cmax was 9280 nM (human; oral; 145 mg; multiple doses, once daily, steady state, healthy volunteers).
For `COc1ccc(F)cc1C(=O)NCc1ccc(-c2nn([C@@H](C)C(F)(F)F)c(N)c2C(N)=O)cc1`, the Cmax was 4490 ng/mL (male human; oral; 200 mg; single dose).
`COc1ccc(-c2c(Nc3ccccn3)[nH]c3c(C4=CCCCC4)c(-c4ccccc4)nn3c2=O)cc1` gave a Cmax of 5720 ng/mL (human; oral; 200 mg once daily; multiple doses, patients).
For `C=CC(=O)NC1CCN(c2ncc3ncnc(Nc4ccc(Oc5ccc6c(c5)ncn6C)c(C)c4)c3n2)CC1`, the Cmax was 1160 nM (male human; oral; 60 mg; single dose, healthy volunteers).
With `N#Cc1cccc(-c2ccc3ncc(-c4cc(F)cc(F)c4)c(N4CCC(N)CC4)c3c2)c1O` the Cmax was 162 ng/mL (male human; oral; 20 mg; single dose).
`Cc1cc(-c2nccc3c2ccn3CC(=O)Nc2ccc(-c3cnccn3)cn2)ccn1` gave a Cmax of 188 nM (human; oral; 20 mg; single dose).
